Test results from PubChem BioAssay AID1136 (Sanford-Burnham Center for Chemical Genomics, 2008).
The whole screen tested about 200,000 compounds, of which fewer than 10 were called active.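 Rule for the calls: active = activation factor at least 2 at 20 µM; inactive = the rest.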 A selection follows.

The compounds below were run against Alkaline phosphatase, tissue-nonspecific isozyme (Homo sapiens) (UniProt P05186) (assay: TNAP activators at high phosphate acceptor level, primary screen, biochemical, luminescence, uHTS (AID 1136)). Details: purified TNAP, CDP-star luminescence, 1 M DEA, 30 min; at 20 µM; hits give high values; 0 = EDTA background, 1 = DMSO-only activity.
In short: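 Assay system: human TNAP; Input: enzyme diluted 1/800 final; Reagent: CDP-star luminogenic substrate at 100 µM final; Timing: 30 min, room temperature; Signal: luminescence; Evaluation: TNAP activation factor scaled between EDTA and DMSO control wells.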

Chain of Alkaline phosphatase, tissue-nonspecific isozyme (Homo sapiens) (P05186 whole entry, looked up): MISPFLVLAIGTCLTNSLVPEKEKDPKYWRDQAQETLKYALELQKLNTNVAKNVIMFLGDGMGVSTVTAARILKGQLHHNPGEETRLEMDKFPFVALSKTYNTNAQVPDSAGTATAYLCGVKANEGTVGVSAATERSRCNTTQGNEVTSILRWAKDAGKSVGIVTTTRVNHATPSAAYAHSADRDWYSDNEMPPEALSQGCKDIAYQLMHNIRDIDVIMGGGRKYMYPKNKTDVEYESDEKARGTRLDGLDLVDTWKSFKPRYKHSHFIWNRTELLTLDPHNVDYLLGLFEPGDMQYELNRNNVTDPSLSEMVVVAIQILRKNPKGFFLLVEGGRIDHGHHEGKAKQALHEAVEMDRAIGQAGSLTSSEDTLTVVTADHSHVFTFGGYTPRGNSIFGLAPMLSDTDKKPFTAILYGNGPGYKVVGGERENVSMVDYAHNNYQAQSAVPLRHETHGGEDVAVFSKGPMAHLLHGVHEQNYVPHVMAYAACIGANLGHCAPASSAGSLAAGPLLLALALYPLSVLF

Activation factor, inactive:
O=C(Cc1c(F)cccc1Cl)Nc1ccc(-n2cnnn2)cc1 1
Cc1ccc(NS(=O)(=O)c2ccc(C)c(NC(=O)COc3ccc4ccccc4c3)c2)c(C)c1 1
Cc1ccc(C)c2[nH]c(=O)c(CCNC(=O)c3cccs3)cc12 1
O=C1OC(/C=C/c2ccccc2)=NC/1=C/c1ccco1 1
C/C=C(\C)C(=O)NCCN1C2=NC[C@H](Cc3ccc(O)cc3)N2C[C@@H]1Cc1ccc(OC)cc1 1.1
Cc1ccc(O)c(-c2cc(C(=O)Nc3c(C)n(C)n(-c4ccccc4)c3=O)[nH]n2)c1 1
COc1ccc(N2C(=O)CC(Nc3ccc(F)cc3)C2=O)c([N+](=O)[O-])c1 (stereo unspecified) 1
CCCCC(CC)CNC(=O)C(=O)C1C(=O)Nc2ccccc21 (stereo unspecified) 1
COc1ccc(C(=O)NCC(=O)N/N=C/c2ccc([N+](=O)[O-])s2)cc1OC 0.9
CCN(CCO)C(=S)Nc1cc(C(=O)OC)ccc1C(=O)OC 1
Clc1ccc(-n2nnnc2-c2cnc(-c3ccccn3)nc2-c2cccs2)cc1 1
CCOC(=O)C(NC(C)=O)C(=O)Nc1ccc(OC)cc1 (stereo unspecified) 1.1
CN(C)/C=C(/C(=O)c1ccccc1)S(=O)(=O)c1ccc(Cl)cc1 1
C/C(=N/OC(=O)c1cccc(C(F)(F)F)c1)c1cnccn1 1
Cc1c(NC(=S)NC(=O)CCc2ccccc2)c(=O)n(-c2ccccc2)n1C 1.1
Cc1ccc(CN2CCC(N3CCC(C(=O)NCC4CCCO4)CC3)CC2)o1 (stereo unspecified) 1
CC(=O)Nc1ccc(/C=N/NC(=O)c2cccs2)cc1 1
CCOc1ccc(N2C(=O)CN(c3cccc4ccccc34)C2=S)cc1 1.1
COc1ccc(/C(C)=N/NC(=O)CCC(=O)Nc2ccc(Cl)cc2Cl)c(OC)c1 0.9
C/C(=N/NC(=O)CCc1ccccc1)c1ccco1 1
CCC1S/C(=N/N=C/c2ccco2)NC1=O (stereo unspecified) 1
Cc1cc(C)c(S(=O)(=O)N2CCOCC2)cc1C 1
O=C(CSCC(=O)Nc1cccc([N+](=O)[O-])c1)Nc1ccccc1 1
CCN(CC)CCCNC(=O)c1ccc2c(=O)n(Cc3ccc4c(c3)OCO4)c(=S)[nH]c2c1 1
C=CCOC(=O)C1=C[C@@H](c2ccccc2)C[C@@H](OCc2ccc(CO)cc2)O1 1.1
O=C(CNC(c1ccccc1)c1ccccc1)Nc1ccc(F)cc1 1
Cn1c2c(c(=O)n(C)c1=O)C(c1cccc([N+](=O)[O-])c1)Nc1ccccc1O2 (stereo unspecified) 1
COc1ccccc1C(=O)Nn1c(-c2cccs2)nc2ccccc2c1=O 1
CCOc1c2ccc(C(=O)NC3CCCc4ccccc43)cc2nn1CC (stereo unspecified) 1
COc1ccc(/C=N/NC(=O)c2ccncc2)cc1CN1CCCc2ccccc21 1
CC1=C(C)CC(C(=O)NC(C)CCc2ccccc2)C(C(=O)O)C1 (stereo unspecified) 1
CCOC(=O)COc1cc(O)c2c(=O)cc(-c3ccccc3)oc2c1 1
Cc1nn(C)cc1C(=O)Nc1ccccc1Br 1
Cc1ccnc(NC(=O)c2ccco2)n1 1
CN(C)c1ccc(/C=N\S(=O)(=O)c2ccccc2)cc1 1
CC1(C)C2CCC1(C)C(OC(=O)c1ccc(O)cc1)C2 (stereo unspecified) 1.1
CCOC(=O)C1=NOC(Cn2cc(C(C)=O)c(=O)[nH]c2=O)C1 (stereo unspecified) 1
CCCc1c(C)nc2c(Br)cccc2c1Cl 1
Cc1ccccc1CC1(CO)CCCN(Cc2ccc3c(c2)OCCO3)C1 (stereo unspecified) 1.1
NC1=C([N+](=O)[O-])C(c2ccccc2)C2=C(CCCC2=O)O1 (stereo unspecified) 1
Cc1cccc(NC(=O)CN2C(=O)c3ccccc3C2=O)c1C 1
Cc1ccc(S(=O)(=O)N2CCN(C(=O)c3cccs3)CC2)cc1 1
Clc1cccc(CN2COc3c(cc(Cl)c4cccnc34)C2)c1 1.1
O=C(NNC(=S)NCc1ccco1)C(c1ccccc1)c1ccccc1 1
COc1ccc([N+](=O)[O-])cc1NC(=O)C(C)OC(=O)C1c2ccccc2Oc2ccccc21 (stereo unspecified) 1
CCCc1nc2c([nH]1)C(c1cccnc1)C(C#N)=C(N)O2 (stereo unspecified) 1
CCN(CC)c1ccc(C(=O)N/N=C(\C)c2cccc(OC)c2)cc1 1
CC1CCC(C(C)C)C(=O)/C1=C\c1ccc(NC(=O)CCC(=O)O)cc1 (stereo unspecified) 1.1
COc1ccc(CNc2c(CO)cnc3c2cnn3C)cc1 1
O=C(c1ccc(Cl)c([N+](=O)[O-])c1)N1CCN(c2ccccc2)CC1 1
COC(=O)CCSc1cc([N+](=O)[O-])cc2c1c(C1OCCS1)nn2-c1ccccc1 (stereo unspecified) 1
COc1ccccc1NC(=O)C1=C(C)Nc2nc3ccccc3n2C1c1cccs1 (stereo unspecified) 1
O=C(NCCc1ccccc1)C1CCC(Cn2c(=O)c3ccccc3n(Cc3cccnc3)c2=O)CC1 (stereo unspecified) 0.9
COC(=O)C1CCN(CC(N)=O)CC1 1.1
Cc1cccc(C)c1NC(=O)Nc1ccccc1-n1ccnc1 1.1
CCCCN1C(=O)c2ccc(C(=O)Nc3ccc(S(=O)(=O)N(C)C)cc3)cc2C1=O 1
O=C(CN1CCN(Cc2ccc(F)cc2Cl)C1=O)NCc1cccs1 1.1
Cc1ccc(CN2CCN(/N=C/c3cccnc3)CC2)c(C)c1 1
C=C(C)C1CC=C(C)/C(=N/NC(=O)CCCNc2cccc(C)c2)C1 (stereo unspecified) 1
CCN(c1ccc(NC(=O)COC(=O)CCc2nc3ccccc3n2-c2ccccc2)cc1)C(C)C 1
COc1cccc(CC2(CO)CCN(Cc3cnc(-c4cccc(C)c4)nc3)CC2)c1 1.1
Oc1cccc(C2c3[nH]c4ccccc4c3CCN2Cc2cnn(-c3ccccc3)c2)c1 (stereo unspecified) 1
CCn1c2ccccc2c2cc(NC(=O)COC(=O)c3cc(S(=O)(=O)N4CCCCC4)ccc3Cl)ccc21 1
NC(=O)COc1ccc(C23CC4CC(CC(C4)C2)C3)cc1 1.1
O=C(CS(=O)(=O)c1ccccc1)Nc1ccc(S(=O)(=O)Nc2ccccn2)cc1 1
CC(CC(=O)N1CCN(c2ccccc2)CC1)c1ccccc1 (stereo unspecified) 1
Cc1cc(SCC(=O)NCCN2C(=O)CSC2=O)nc2ccccc12 1
CC1CCCN(S(=O)(=O)c2ccc(N(C(=O)c3cnccn3)C(C(=O)NC3CCCCC3)c3cccs3)cc2)C1 (stereo unspecified) 0.9
COC(=O)COc1cccc2c(=O)n(CC(=O)NCCc3ccc(OC)c(OC)c3)ccc12 1
COC(=O)CC1=NN(c2ccccc2)C(=O)C1 1
COc1ccc(C(=O)CSc2nc(C)cc(C)n2)cc1[N+](=O)[O-] 1
C=CCC1(CC=C)CCCN1C(=O)CC1C(=O)NCCN1Cc1ccccc1OC (stereo unspecified) 1
CC(=O)N1C(C)c2ccccc2C(C)(C)CC12CCCCC2 (stereo unspecified) 1
Cc1cc(N2CCOCC2)nc(-c2ccc(Br)cc2)n1 1
Cc1ccc(CNC(=O)c2ccccc2CCc2ccccc2)cc1 1.1
CCOC(=O)C1(Cc2cccc(OC)c2)CCCN(S(=O)(=O)c2cccnc2)C1 (stereo unspecified) 1.1
COCCCNC(=O)Cn1c(=O)n(Cc2ccccc2Cl)c(=O)c2cc(OC)c(OC)cc21 1
Cc1cc([N+](=O)[O-])nn1CC(=O)Nc1ccc(Cc2ccncc2)cc1 1
C=CS(=O)c1sc(Cl)c(N2CCOCC2)c1[N+](=O)[O-] (stereo unspecified) 1
CCNc1nc(-c2cc3ccccc3o2)cs1 1.1
O=[N+]([O-])c1cc(S(=O)(=O)CCCN2CCOCC2)ccc1F 1
O=S(=O)(/N=C(/Nc1ccccc1)c1ccccc1)c1cccs1 1
COc1ccc(C)cc1NC(=O)CSc1nnc(CC(=O)Nc2ccccc2F)n1C 1.1
Clc1ccc(CN2CCN(/N=C/c3cccnc3)CC2)cc1 1
COCC(C)NC(=O)COc1nncc2ccccc12 (stereo unspecified) 1.1
COc1ccc(Cl)cc1C(=O)NNC(=S)NC(=O)/C=C/c1ccco1 1.1
O=C(CCl)NNc1cccc(Cl)n1 1
CN(C)S(=O)(=O)c1cccc(NC(=O)COC(=O)c2cc(=O)[nH]c(=O)[nH]2)c1 1
O=C(CN1CCN(c2ccc(O)cc2)CC1)NC1CCCc2ccccc21 (stereo unspecified) 1
COc1ccc(C(=O)NC(=S)Nc2ccc(Cl)cn2)cc1OC 1.1
Nc1nc(NC(=O)/C=C/c2ccccc2)nn1-c1ccccc1 1
COC(=O)c1cc(NC(=O)Cc2ccccc2[N+](=O)[O-])ccc1Cl 1
CCCC(=O)n1nc(NCc2ccc(OC)cc2)nc1NCc1ccc(OC)cc1 1
CC(=O)c1cccc(NC(=O)[C@@H](NC(N)=O)C(C)C)c1 1
CCOC(=O)c1cccc(NC(=O)CCOc2ccccc2)c1 1
CCN(CC)CCNC(=O)c1ccc(NS(=O)(=O)c2ccc3c(c2)OCCO3)cc1 1
